Test results: ChEMBL document CHEMBL4354843, “Structure-Based Design of a Potent and Selective Covalent Inhibitor for SRC Kinase That Targets a P-Loop Cysteine” (J Med Chem, 2020)

Assays:
[1] = system: Epidermal growth factor receptor (Homo sapiens), P00533 [UNDEFINED MUTATION]; experiment: Binding affinity to human partial length EGFR S752-I759del mutant expressed in bacterial expression system assessed as residual binding level at 1 uM by Kinomescan method relative to control
Summary of the method: (§1)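 KinomeScan active site-directed competition binding panel (468 kinases), compound tested at 1 μM. Result expressed as remaining kinase signal versus DMSO control (percent of control).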

[2] = biological target: 5'-AMP-activated protein kinase catalytic subunit alpha-1 (Homo sapiens) (UniProt Q13131); experiment: Binding affinity to wild-type human partial length AMPK alpha1 (M1 to E306 residues) expressed in bacterial expression system assessed as residual binding level at 1 uM by Kinomescan method relative to control
[3] = biological target: Mitogen-activated protein kinase 8 (Homo sapiens) (UniProt P45983); experiment: Binding affinity to wild-type human full length JNK1 (M1 to Q384 residues) expressed in mammalian expression system assessed as residual binding level at 1 uM by Kinomescan method relative to control
Sequence of Mitogen-activated protein kinase 8 (Homo sapiens) (P45983 whole entry, the tested form may be a part): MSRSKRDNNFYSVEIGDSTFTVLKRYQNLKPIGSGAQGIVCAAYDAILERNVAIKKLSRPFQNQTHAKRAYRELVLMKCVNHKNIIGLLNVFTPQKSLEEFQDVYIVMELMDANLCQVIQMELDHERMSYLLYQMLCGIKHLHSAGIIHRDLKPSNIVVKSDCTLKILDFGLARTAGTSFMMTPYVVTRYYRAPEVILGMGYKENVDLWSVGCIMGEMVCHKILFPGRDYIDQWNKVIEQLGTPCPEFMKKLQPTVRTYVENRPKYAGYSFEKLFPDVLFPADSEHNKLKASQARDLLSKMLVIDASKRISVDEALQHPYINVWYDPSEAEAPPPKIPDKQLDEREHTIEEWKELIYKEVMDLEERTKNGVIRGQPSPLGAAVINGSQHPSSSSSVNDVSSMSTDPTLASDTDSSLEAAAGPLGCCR
Summary of the method: (§2)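 KinomeScan, an active site-directed competition binding panel of 468 kinases. The test compound was at 1 μM. The readout is remaining kinase binding as a percentage of the DMSO control. Scores above 35% were treated as weak binding and not listed.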

[4] = system: Epidermal growth factor receptor (Homo sapiens), P00533 [G719C]; experiment: Binding affinity to human partial length EGFR G719C mutant (R669 to V1011 residues) expressed in bacterial expression system assessed as residual binding level at 1 uM by Kinomescan method relative to control; summary of the method: as §1
[5] = system: Phosphatidylinositol 4,5-bisphosphate 3-kinase catalytic subunit alpha isoform (Homo sapiens), P42336 [M1043I]; experiment: Binding affinity to human partial length PIK3CA M1043I mutant (R108 to N1068 residues) expressed in mammalian expression system assessed as residual binding level at 1 uM by Kinomescan method relative to control; summary of the method: as §1
[6] = biological target: Serine/threonine-protein kinase Sgk3 (Homo sapiens) (UniProt Q96BR1); experiment: Binding affinity to wild-type human partial length SGK3 (M119 to L496 residues) expressed in mammalian expression system assessed as residual binding level at 1 uM by Kinomescan method relative to control
Sequence of Serine/threonine-protein kinase Sgk3 (Homo sapiens) (Q96BR1 whole entry, the tested form may be a part): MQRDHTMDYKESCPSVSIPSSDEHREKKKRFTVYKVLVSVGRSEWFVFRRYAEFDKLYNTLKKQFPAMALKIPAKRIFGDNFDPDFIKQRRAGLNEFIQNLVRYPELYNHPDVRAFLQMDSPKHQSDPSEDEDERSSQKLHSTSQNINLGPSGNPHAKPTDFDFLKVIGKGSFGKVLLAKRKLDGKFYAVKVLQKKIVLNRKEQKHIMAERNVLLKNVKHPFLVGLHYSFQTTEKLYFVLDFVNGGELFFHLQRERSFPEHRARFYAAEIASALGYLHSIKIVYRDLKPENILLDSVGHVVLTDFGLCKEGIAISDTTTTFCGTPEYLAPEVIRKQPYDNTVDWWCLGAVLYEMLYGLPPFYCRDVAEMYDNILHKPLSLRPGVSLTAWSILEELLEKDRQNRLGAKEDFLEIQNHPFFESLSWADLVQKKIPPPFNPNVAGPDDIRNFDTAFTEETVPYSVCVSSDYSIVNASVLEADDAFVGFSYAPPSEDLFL
Summary of the method: (§3)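 Active site-directed competition binding panel (KinomeScan, 468 kinases). Test compound at 1 μM. Read-out is kinase binding remaining versus DMSO control, expressed as percent of control. Scores above 35% are treated as weak binding.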

[7] = biological target: Vascular endothelial growth factor receptor 1 (Homo sapiens) (UniProt P17948); experiment: Binding affinity to wild-type human partial length FLT1 (R781 to F1239 residues) expressed in bacterial expression system assessed as residual binding level at 1 uM by Kinomescan method relative to control
Sequence of Vascular endothelial growth factor receptor 1 (Homo sapiens) (P17948 whole entry, the tested form may be a part): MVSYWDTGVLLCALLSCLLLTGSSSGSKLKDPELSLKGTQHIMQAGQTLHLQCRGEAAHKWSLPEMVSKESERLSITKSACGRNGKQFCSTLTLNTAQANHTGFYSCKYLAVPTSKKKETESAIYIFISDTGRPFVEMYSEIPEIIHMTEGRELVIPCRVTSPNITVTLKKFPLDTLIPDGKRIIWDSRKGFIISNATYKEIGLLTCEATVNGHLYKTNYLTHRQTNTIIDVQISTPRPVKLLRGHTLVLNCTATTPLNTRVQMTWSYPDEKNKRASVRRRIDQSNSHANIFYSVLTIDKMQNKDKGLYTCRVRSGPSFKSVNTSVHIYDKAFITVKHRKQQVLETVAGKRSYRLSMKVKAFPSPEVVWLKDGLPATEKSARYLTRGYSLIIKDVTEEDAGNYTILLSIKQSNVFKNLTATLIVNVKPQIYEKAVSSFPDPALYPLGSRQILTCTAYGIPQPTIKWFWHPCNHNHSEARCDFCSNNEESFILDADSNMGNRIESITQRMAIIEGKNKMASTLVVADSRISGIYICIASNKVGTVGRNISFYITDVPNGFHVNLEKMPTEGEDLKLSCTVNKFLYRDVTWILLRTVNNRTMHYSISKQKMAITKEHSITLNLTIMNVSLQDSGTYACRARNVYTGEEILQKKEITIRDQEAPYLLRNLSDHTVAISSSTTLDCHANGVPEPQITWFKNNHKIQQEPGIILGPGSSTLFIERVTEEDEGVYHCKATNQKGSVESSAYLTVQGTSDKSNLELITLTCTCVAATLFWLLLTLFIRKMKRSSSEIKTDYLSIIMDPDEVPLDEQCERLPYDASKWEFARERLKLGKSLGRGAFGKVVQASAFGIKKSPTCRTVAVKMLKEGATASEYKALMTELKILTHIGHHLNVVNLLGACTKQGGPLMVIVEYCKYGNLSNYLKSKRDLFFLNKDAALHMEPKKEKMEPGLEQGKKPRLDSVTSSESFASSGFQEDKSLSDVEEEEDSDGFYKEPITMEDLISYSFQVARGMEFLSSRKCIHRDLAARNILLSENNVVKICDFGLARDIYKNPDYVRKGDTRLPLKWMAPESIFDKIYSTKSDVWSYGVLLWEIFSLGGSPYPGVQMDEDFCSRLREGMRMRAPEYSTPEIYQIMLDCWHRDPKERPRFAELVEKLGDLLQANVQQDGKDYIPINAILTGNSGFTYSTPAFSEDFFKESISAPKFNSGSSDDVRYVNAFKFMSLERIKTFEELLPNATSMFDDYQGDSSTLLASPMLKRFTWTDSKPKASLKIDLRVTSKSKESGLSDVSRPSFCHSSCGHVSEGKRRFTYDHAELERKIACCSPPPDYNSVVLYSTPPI

[8] = biological target: Mitogen-activated protein kinase 1 (Homo sapiens) (UniProt P28482); experiment: Binding affinity to wild-type human full length ERK2 (M1 to S360 residues) expressed in bacterial expression system assessed as residual binding level at 1 uM by Kinomescan method relative to control
Sequence of Mitogen-activated protein kinase 1 (Homo sapiens) (P28482 whole entry, the tested form may be a part): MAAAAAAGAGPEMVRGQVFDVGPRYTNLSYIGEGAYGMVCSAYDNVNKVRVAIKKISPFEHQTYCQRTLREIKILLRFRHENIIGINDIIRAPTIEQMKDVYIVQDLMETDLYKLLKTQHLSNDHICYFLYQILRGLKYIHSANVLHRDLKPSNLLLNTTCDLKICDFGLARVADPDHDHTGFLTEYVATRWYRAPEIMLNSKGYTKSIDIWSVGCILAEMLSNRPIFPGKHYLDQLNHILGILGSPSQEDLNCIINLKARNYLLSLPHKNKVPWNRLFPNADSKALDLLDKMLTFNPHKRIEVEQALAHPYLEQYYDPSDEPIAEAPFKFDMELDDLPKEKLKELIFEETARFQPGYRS
Summary of the method: (§4)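 Active-site-directed KinomeScan competition binding panel covering 468 kinases, compound tested at 1 μM. Each readout is the kinase signal remaining with compound, expressed as a percentage of the DMSO control. […]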

[9] = biological target: Serine/threonine-protein kinase TAO3 (Homo sapiens) (UniProt Q9H2K8); experiment: Binding affinity to wild-type human partial length TAOK3 (M1 to T316 residues) expressed in mammalian expression system assessed as residual binding level at 1 uM by Kinomescan method relative to control
[10] = biological target: Cyclin-dependent kinase 8 (Homo sapiens) (UniProt P49336); experiment: Binding affinity to wild-type human partial length CDK8 (M1 to T360 residues) expressed in bacterial expression system assessed as residual binding level at 1 uM by Kinomescan method relative to control
Sequence of Cyclin-dependent kinase 8 (Homo sapiens) (P49336 whole entry, the tested form may be a part): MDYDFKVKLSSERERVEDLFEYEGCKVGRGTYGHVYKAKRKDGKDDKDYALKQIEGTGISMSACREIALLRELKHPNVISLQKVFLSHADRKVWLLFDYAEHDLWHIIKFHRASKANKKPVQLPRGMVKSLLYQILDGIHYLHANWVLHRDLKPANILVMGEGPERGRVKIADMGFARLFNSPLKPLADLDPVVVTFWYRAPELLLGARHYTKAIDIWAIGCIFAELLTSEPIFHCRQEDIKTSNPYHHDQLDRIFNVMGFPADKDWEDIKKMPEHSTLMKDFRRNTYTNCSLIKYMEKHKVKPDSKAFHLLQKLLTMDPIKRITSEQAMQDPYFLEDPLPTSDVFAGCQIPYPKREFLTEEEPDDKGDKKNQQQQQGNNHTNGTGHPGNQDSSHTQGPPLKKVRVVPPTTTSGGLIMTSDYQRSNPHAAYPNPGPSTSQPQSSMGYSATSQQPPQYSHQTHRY

[11] = biological target: Mitogen-activated protein kinase kinase kinase kinase 5 (Homo sapiens) (UniProt Q9Y4K4); experiment: Binding affinity to wild-type human partial length MAP4K5 (M1 to P297 residues) expressed in bacterial expression system assessed as residual binding level at 1 uM by Kinomescan method relative to control
[12] = biological target: Cyclin-dependent kinase-like 3 (Homo sapiens) (UniProt Q8IVW4); experiment: Binding affinity to wild-type human partial length CDKL3 (M1 to D327 residues) expressed in bacterial expression system assessed as residual binding level at 1 uM by Kinomescan method relative to control
[13] = biological target: Serine/threonine-protein kinase MARK1 (Homo sapiens) (UniProt Q9P0L2); experiment: Binding affinity to wild-type human partial length MARK1 (Q30 to T341 residues) expressed in bacterial expression system assessed as residual binding level at 1 uM by Kinomescan method relative to control
Summary of the method: (§5)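 Active-site-directed competition binding panel of 468 kinases (KinomeScan), compound at 1 μM. The read-out is kinase remaining bound, given as a percentage of the DMSO control. […]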

[14] = biological target: Tyrosine-protein kinase Lck (Homo sapiens) (UniProt P06239); experiment: Binding affinity to wild-type human partial length LCK (R207 to P509 residues) expressed in bacterial expression system assessed as residual binding level at 1 uM by Kinomescan method relative to control; summary of the method: as §5
[15] = biological target: Activin receptor type-1-like (Homo sapiens) (UniProt P37023); experiment: Binding affinity to wild-type human ACVRL1 (L164 to Q503 residues) expressed in bacterial expression system assessed as residual binding level at 1 uM by Kinomescan method relative to control; summary of the method: as §4
[16] = biological target: Tyrosine-protein kinase receptor Tie-1 (Homo sapiens) (UniProt P35590); experiment: Binding affinity to wild-type human partial length TIE1 (T819 to A1138 residues) expressed in bacterial expression system assessed as residual binding level at 1 uM by Kinomescan method relative to control; summary of the method: as §3
[17] = system: Epidermal growth factor receptor (Homo sapiens), P00533 [L861Q]; experiment: Binding affinity to human partial length EGFR L861Q mutant (R669 to V1011 residues) expressed in bacterial expression system assessed as residual binding level at 1 uM by Kinomescan method relative to control; summary of the method: as §1
[18] = biological target: Calcium/calmodulin-dependent protein kinase type 1B (Homo sapiens) (UniProt Q6P2M8); experiment: Binding affinity to wild-type human partial length CAMK1B (W9 to A311 residues) expressed in mammalian expression system assessed as residual binding level at 1 uM by Kinomescan method relative to control; summary of the method: as §2
Sequence of Calcium/calmodulin-dependent protein kinase type 1B (Homo sapiens) (Q6P2M8 whole entry, the tested form may be a part): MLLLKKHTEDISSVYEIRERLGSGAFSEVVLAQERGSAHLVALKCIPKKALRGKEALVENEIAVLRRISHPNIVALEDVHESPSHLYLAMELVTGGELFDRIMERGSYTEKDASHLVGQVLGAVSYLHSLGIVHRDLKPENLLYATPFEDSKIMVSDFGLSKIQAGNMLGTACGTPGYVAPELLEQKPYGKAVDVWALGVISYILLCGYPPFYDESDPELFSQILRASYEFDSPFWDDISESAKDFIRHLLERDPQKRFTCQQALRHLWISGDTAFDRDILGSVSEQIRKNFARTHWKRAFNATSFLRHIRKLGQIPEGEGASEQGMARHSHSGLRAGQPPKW

[19] = biological target: Serine/threonine-protein kinase OSR1 (Homo sapiens) (UniProt O95747); experiment: Binding affinity to wild-type human full length OSR1 (M1 to S527 residues) expressed in mammalian expression system assessed as residual binding level at 1 uM by Kinomescan method relative to control
Summary of the method: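 Active-site-directed competition binding panel (KinomeScan) covering 468 kinases. Test agent was screened at 1 μM. The read-out is the remaining kinase signal expressed relative to a DMSO control. Scores above 35%, taken as weak binding, were not reported.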

[20] = system: ALK tyrosine kinase receptor (Homo sapiens), Q9UM73 [L1196M]; experiment: Binding affinity to wild-type human partial length ALK L1196M mutant (I1088 to E1409 residues) expressed in mammalian expression system assessed as residual binding level at 1 uM by Kinomescan method relative to control
Sequence of ALK tyrosine kinase receptor (Homo sapiens), Q9UM73 [L1196M] (Q9UM73 whole entry L1196M, looked up, the tested form may be a part): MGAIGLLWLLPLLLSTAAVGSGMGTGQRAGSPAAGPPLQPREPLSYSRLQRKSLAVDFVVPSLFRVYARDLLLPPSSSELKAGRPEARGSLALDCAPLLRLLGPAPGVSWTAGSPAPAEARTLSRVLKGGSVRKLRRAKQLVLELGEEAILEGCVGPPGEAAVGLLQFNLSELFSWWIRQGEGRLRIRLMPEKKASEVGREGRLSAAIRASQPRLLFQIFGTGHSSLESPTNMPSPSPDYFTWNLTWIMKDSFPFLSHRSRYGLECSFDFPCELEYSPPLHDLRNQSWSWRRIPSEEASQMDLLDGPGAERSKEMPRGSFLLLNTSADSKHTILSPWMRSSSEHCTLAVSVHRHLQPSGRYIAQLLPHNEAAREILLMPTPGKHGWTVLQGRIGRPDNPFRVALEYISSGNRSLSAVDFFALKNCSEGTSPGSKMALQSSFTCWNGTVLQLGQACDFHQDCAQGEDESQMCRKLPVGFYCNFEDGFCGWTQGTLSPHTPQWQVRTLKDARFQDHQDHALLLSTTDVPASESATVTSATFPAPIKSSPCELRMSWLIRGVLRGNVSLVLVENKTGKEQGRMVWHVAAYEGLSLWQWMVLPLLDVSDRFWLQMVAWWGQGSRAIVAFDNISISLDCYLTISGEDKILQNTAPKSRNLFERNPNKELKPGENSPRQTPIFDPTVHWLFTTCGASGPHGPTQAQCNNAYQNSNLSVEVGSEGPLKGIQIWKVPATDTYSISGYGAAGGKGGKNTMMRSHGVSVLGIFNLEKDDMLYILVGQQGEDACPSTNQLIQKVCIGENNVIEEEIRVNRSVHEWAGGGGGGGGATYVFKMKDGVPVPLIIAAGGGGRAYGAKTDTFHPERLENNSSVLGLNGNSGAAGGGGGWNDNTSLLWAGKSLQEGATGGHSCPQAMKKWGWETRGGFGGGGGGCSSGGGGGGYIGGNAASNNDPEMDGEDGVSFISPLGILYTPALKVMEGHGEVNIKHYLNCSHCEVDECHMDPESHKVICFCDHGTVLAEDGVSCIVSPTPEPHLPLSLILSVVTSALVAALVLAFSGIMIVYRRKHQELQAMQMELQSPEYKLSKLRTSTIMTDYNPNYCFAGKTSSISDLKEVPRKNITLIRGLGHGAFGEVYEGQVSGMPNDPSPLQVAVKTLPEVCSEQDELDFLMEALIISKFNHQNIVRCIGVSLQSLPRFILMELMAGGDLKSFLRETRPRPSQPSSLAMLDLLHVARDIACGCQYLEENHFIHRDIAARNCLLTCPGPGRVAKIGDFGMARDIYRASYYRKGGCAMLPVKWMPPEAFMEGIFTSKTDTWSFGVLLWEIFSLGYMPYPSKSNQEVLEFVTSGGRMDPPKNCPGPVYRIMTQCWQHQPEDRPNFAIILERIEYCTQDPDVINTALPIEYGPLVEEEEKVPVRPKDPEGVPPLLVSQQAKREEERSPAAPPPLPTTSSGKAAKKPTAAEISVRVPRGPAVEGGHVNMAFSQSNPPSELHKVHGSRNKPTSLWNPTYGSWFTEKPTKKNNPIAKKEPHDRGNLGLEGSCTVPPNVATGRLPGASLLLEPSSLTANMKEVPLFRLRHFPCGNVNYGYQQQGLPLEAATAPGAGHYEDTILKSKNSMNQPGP

Structure (SMILES): C=CC(=O)Nc1ccccc1Nc1nc(Nc2ccc(N3CCN(C)CC3)cc2)ncc1C(=O)Nc1c(C)cccc1Cl
- Activity [1]: 92%
- Activity [2]: 100%
- Activity [3]: 88%
- Activity [4]: 100%
- Activity [5]: 100%
- Activity [6]: 86%
- Activity [7]: 100%
- Activity [8]: 100%
- Activity [9]: 100%
- Activity [10]: 100%
- Activity [11]: 100%
- Activity [12]: 100%
- Activity [13]: 99%
- Activity [14]: 0.25%
- Activity [15]: 100%
- Activity [16]: 83%
- Activity [17]: 55%
- Activity [18]: 98%
- Activity [19]: 100%
- Activity [20]: 90%
